Screening results from PubChem.
Shown are actives, neighbours in structure and some others; about 0.72% of the full set was active somewhere.
hIAP activ – human IAP activation; activation factor at 10 µM; actives 0.16% (n = 330,000); purified human IAP, CDP-Star luminescence, 30 min; active compounds read high; 1 = vehicle-only enzyme, 0 = enzyme-free background;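 active = activation factor of the enzyme at least 2-fold when tested at 20 µM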
Target sequence (P09923 whole entry, looked up): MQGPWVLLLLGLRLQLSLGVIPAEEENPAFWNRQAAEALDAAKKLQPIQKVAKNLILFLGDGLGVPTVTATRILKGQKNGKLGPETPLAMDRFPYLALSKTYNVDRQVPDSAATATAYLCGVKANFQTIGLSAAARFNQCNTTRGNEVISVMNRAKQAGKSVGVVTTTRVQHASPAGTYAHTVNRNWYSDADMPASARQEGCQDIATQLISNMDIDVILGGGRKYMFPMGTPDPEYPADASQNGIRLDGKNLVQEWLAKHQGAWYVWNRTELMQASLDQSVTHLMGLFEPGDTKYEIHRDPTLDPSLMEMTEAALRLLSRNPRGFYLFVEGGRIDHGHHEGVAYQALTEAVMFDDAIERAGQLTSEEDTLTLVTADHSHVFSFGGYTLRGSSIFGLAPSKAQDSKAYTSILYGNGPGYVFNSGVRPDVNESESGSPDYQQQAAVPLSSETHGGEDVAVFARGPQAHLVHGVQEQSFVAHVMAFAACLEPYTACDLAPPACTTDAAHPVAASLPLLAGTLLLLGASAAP
bIAP act – intestinal alkaline phosphatase (bovine) activation | AID 1016 | purified bovine IAP, CDP-star luminescence, 30 min; active compounds read high; fold of DMSO-control signal, blank-subtracted | activation factor at 20 µM | actives 0.17% (n = 200,000);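 active = activation factor of 2 or more at 20 µM, a signal rise over negative controls twice the positive control's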
mIAP act – increases mouse intestinal alkaline phosphatase activity; muIAP, CDP-Star luminescence, 30 min; active compounds read high; 1 = vehicle-only enzyme signal, 0 = enzyme-free wells; activation factor at 10 µM; actives 0.24% (n = 330,000); AID 2805;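 active = activation factor of at least 2 at 20 µM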
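Assay system: mouse IAP enzyme / Compound: DMSO-dissolved test compounds / Timing: 30 min, room temperature / Measured by: luminescence from enzymatic CDP-Star hydrolysis / Control set: DMSO-only wells, enzyme-free buffer wells as negative control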
hIAP inh – human IAP inhibition; P09923; purified IAP, CDP-Star luminescence, 30 min; inhibition, % at 10 µM; actives 0.12% (n = 330,000);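 active = inhibition reaching a set limit with compound at 10 µM in the primary screen, cut at about 35% in these data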;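 also: plate controls were DMSO wells with enzyme for no effect and no-enzyme buffer wells for full effect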
bIAP inh – blocks bovine intestinal alkaline phosphatase activity. inhibition, % at 20 µM. purified bovine IAP, CDP-star luminescence, 30 min. AID 1019. 190,000 tested, under 10 active;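 active = over 50% inhibition of intestinal alkaline phosphatase at 20 µM in the single-dose screen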
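System: Purified bovine intestinal alkaline phosphatase (IAP) enzyme | Input: IAP diluted 1/65,000,000 in the well | Also added: CDP-star chemiluminescent phosphatase substrate, 30 µM final | Dosing: 20 µM single dose | Times: Enzyme reaction for 30 min at room temperature | Detection: Luminescence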
mIAP block – blocks mouse intestinal alkaline phosphatase; purified mouse IAP, CDP-Star luminescence, 30 min; actives 0.2% (n = 330,000); inhibition, % at 10 µM;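 active = inhibition of at least 40% at 10 µM in the primary screen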;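 also: plate controls were DMSO with enzyme for no effect and no enzyme wells for full effect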
hIAP act conf – human IAP activation confirmation; shares compounds with hIAP activ; purified IAP, CDP-Star luminescence, 30 min; active compounds read low; activation (%Activity, negative = activation), % at 8.3 µM; actives 10% (n = 880);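 active = at least twofold enzyme activation in any of six single-dose repeats, which the averaged readout prints as negative percent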
* = called active by the depositor; · = no result given.

SMILES | hIAP activ | bIAP act | mIAP act | hIAP inh | bIAP inh | mIAP block | hIAP act conf
O=C(NCc1ccccn1)C(=O)N/N=C/c1ccccc1O | 3* | · | 0.96 | -198 | · | 4 | 3
Cc1ccc(NC(=S)Nc2ccc(OC(F)F)c(Cl)c2)cc1Cl | · | 0.8 | · | · | 22 | · | ·
O=C(Nc1ccc(CSc2ccccc2)cc1)c1ccco1 | 1.2 | · | 0.94 | -16 | · | 6 | ·
O=C(COc1ccc(Cl)cc1)OCC(=O)N1CCCc2ccccc21 | 0.64 | 0.9 | 0.56 | 36* | 13 | 44* | -20
O=C(COc1ccc(Cl)cc1)Nc1ncc([N+](=O)[O-])s1 | · | 1.1 | · | · | -11 | · | ·
Cc1cc(NC(=O)C(C)Oc2ccc(Cl)cc2Cl)no1 (stereo not given) | 0.82 | · | 1 | 18 | · | -1 | ·
CCN(CC(=O)Nc1cccc(F)c1)CC(=O)Nc1ccccc1OC | 1.2 | · | 1 | -19 | · | -4 | ·
CCOC1=C/C(=C/c2c(N)n3nc(S(=O)(=O)CC)sc3nc2=O)C=CC1=O | 0.63 | 0.8 | 0.61 | 37* | 20 | 39 | 27
COc1ccccc1C1CC(=O)NC(C)=C1C(=O)OC(C)C (stereo not given) | 1 | 1 | 0.85 | -4 | -4 | 14 | ·
O=C(CNC(=S)N(CCCN1CCOCC1)Cc1cccs1)NCc1ccccc1 | 3.1* | · | 1.1 | -207 | · | -12 | 5
O=C(Nc1nccs1)c1nc[nH]c1C(=O)NCc1ccccc1 | 2.4* | · | 1.1 | -136 | · | -7 | -3
CCOC(=O)c1ccc(NC(=O)c2nc[nH]c2C(=O)NCCCCCNC(=O)OC(C)(C)C)cc1 | 2.3* | · | 1.1 | -128 | · | -7 | 7
COc1ccc(Cl)cc1NC(=O)CN(C)CC(=O)Nc1ccc(C)cc1Br | 1.5 | 1 | 1.1 | -48 | -1 | -14 | ·
CCC(C)(C)NC(=O)C(c1ccccc1F)N(C(=O)c1ccn[nH]1)c1ccccc1 (stereo not given) | 1.2 | 0.9 | 1.3 | -20 | 13 | -29 | ·
Cc1nc2c3cnn(-c4ccccc4)c3ncn2n1 | 0.27 | 0.9 | 1 | 73* | 14 | -1 | 4
CCC(C)NC(=O)C1CCN(C(=O)N(C)C)CC1 (stereo not given) | 1 | 0.9 | 0.9 | 0 | 12 | 10 | ·
C=C1c2ccccc2S(=O)(=O)N(Cc2ccccc2)C1COCc1ccccc1 (stereo not given) | 1 | · | 0.97 | -4 | · | 3 | ·
CCc1cccc(CC)c1NC(=O)CN(CC(=O)O)CC(=O)O | 2.1* | · | 1.1 | -110 | · | -5 | -5
COc1ccc(CC2SC(=Nc3ccc(F)cc3)NC2=O)cc1 (stereo not given) | 1.1 | 0.9 | 0.99 | -12 | 7 | 1 | ·
COc1cc(C(=O)NNC(=O)c2cc(-c3ccccc3)n[nH]2)cc(OC)c1C | 2.5* | · | 1.1 | -149 | · | -6 | -42
O=C(CSc1nc2c(c(=O)n1-c1ccc(F)cc1)SCC2)N1CCCC1 | 2.1* | 1 | 1.1 | -106 | -3 | -14 | 8
Cc1c(C(=O)N/N=C/c2c(O)ccc3ccccc23)nnn1-c1nonc1N | 2* | · | 0.79 | -105 | · | 21 | -86*
CC(C)CCNC(=O)Nc1ccc2c(c1)N(C)C(=O)CS2 | 1.1 | 0.8 | 1.7 | -13 | 21 | -72 | ·
Clc1ccccc1OCCCOc1cccc2cccnc12 | 0.9 | · | 0.99 | 10 | · | 1 | ·
COc1ccc(C=C2C(=O)c3ccccc3C2=O)cc1O | 0.55 | 0.3 | 0.77 | 45* | · | 23 | 56
SMILES | hIAP activ | bIAP act | mIAP act | hIAP inh | bIAP inh | mIAP block | hIAP act conf
Fc1ccc(-c2[nH]ncc2CN(CC2CCC2)CC2CCCO2)c(F)c1 (stereo not given) | 1.1 | 1.1 | 1 | -10 | -10 | -2 | ·
O=C(N/N=C/c1ccc(O)cc1)c1cc(C2CC2)[nH]n1 | 0.93 | · | 1.1 | 7 | · | -7 | ·
CCC(C)(C)C1CCc2[nH]nc(C(=O)N/N=C(\C)c3ccco3)c2C1 (stereo not given) | 2.1* | · | 0.98 | -110 | · | 2 | 63
O=C1/C(=C/c2ccc(O)c(O)c2)SC(=S)N1Nc1ccccc1 | · | 0.5 | · | · | · | · | ·
N#C/C(=C\c1ccc(-c2cccc([N+](=O)[O-])c2)o1)C(=O)Nc1nc(-c2cccs2)cs1 | 0.53 | · | 0.72 | 47* | · | 28 | -64
COc1ccc(NC(=O)C2CCN(Cc3cnn(-c4ccccc4)c3-n3cccc3)CC2)cc1OC | 2* | 3.3* | 1.7 | -100 | -225 | -71 | -55
O=C(NC1CCCCCC1)c1ccc(-n2cnnc2)cc1 | 0.65 | · | 1 | 35* | · | -2 | -59*
CC(c1ccccc1)C(Cc1nc2ccccc2[nH]1)c1nc2ccccc2[nH]1 (stereo not given) | 2.2* | 4.1* | 1.7 | -118 | -306 | -71 | 6
CC1=NN(Cc2ccccc2)C(=O)/C1=C\c1ccc(N(C)C)cc1 | 0.63 | 0.6 | 0.77 | 37* | 39 | 23 | 66
O=c1c2ccccc2nc(N/N=C/c2c(O)ccc3ccccc23)n1O | 2* | 1.2 | 0.88 | -103 | -17 | 12 | -54*
CCCn1c(NC(=O)CN2C(=O)NC3(CCCCC3)C2=O)nc2ccccc21 | 1.1 | · | 0.96 | -14 | · | 4 | ·
Nc1ccn(CC(=O)NCCNc2ccc([N+](=O)[O-])cn2)c(=O)n1 | 0.93 | · | 1.1 | 7 | · | -7 | ·
CN1C(=O)C(=O)/C(=C(/O)c2ccc(Br)cc2)C1c1ccc(Cl)cc1 (stereo not given) | 0.59 | · | 0.93 | 41* | · | 7 | 5
Cc1ccc(-n2nc(C)c3c2OC(N)=C(C#N)C3c2ccncc2)cc1 (stereo not given) | 0.86 | 0.9 | 0.93 | 14 | 10 | 7 | ·
O=C(CSc1ncn[nH]1)NCCc1ccccc1 | 2.6* | 1 | 1.1 | -164 | 1 | -10 | -113*
CCc1cc(=O)[nH]c(-n2[nH]c(-c3ccccc3)cc2=O)n1 | 1.9 | 1.4 | 0.69 | -94 | -42 | 31 | ·
CCN1CCN(c2ccc(N3CCN(S(=O)(=O)c4cc([N+](=O)[O-])ccc4C)CC3)nn2)CC1 | 1.1 | · | 1 | -8 | · | -1 | ·
COc1ccc2nc(NNC(=O)c3cc(=O)c4ccccc4o3)sc2c1 | 2.2* | 1 | 0.86 | -124 | 4 | 14 | -71
COC(=O)c1[nH]c2ccccc2c1NC(=O)CNC1CCCCC1 | 0.47 | 1 | 0.96 | 53* | 4 | 4 | -32
C=CCN1C(=O)/C(=C\C=C2\N(C)c3ccccc3C2(C)C)SC1=S | 0.54 | 0.9 | 0.61 | 46* | 14 | 38 | -267*
O=C(NCCc1ccc(F)cc1)c1cc(=O)c2ccccc2o1 | 0.92 | 1 | 0.98 | 8 | 5 | 2 | ·
CC(CC(=O)OCC(=O)Nc1ccc2[nH]c(=O)[nH]c2c1)c1ccccc1 (stereo not given) | 1 | · | 0.9 | -2 | · | 10 | ·
COc1ccccc1C(=O)NCC(=O)NCc1cc(=O)n(C)c(=O)n1C | 0.61 | · | 0.94 | 39* | · | 6 | -5
Cc1ccc(/C=N/NC(=O)c2cc(-c3ccc(C)o3)[nH]n2)cc1 | 2.1* | · | 0.87 | -107 | · | 13 | 6
